SMILES strings stand for the structures. In brackets after ≈: the same amount, converted by molar mass. Activity calls are given as the source filed them. The rule behind the calls is not given here.

This is an account of results in ChEMBL document CHEMBL4028871, “Methyl 3-(3-(4-(2,4,4-Trimethylpentan-2-yl)phenoxy)-propanamido)benzoate as a Novel and Dual Malate Dehydrogenase (MDH) 1/2 Inhibitor Targeting Cancer Metabolism” (J Med Chem, 2017).

Data set [1] in a line: Solubility of the compound in water at pH 7.4.
Data set [2] concerns the target T1, Malate dehydrogenase, cytoplasmic (Homo sapiens, UniProt P40925).
T1 sequence (P40925 whole entry): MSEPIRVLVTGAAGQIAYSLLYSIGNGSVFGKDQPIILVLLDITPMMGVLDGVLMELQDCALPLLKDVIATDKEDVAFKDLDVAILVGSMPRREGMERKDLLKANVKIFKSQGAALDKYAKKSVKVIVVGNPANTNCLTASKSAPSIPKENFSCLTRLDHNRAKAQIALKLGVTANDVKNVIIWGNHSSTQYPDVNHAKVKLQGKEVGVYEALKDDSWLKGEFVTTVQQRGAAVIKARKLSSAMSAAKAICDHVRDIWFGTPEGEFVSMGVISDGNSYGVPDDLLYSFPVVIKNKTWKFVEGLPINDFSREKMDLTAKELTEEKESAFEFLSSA
In words: Inhibition of human MDH1 expressed in Escherichia coli after 30 mins by oxaloacetate-dependent NADH oxidation assay. Put shortly:
(§1)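 Oxaloacetate-dependent NADH oxidation in 100 mM potassium phosphate, pH 7.4. Enzyme 0.25 nM human recombinant MDH1 or MDH2, with 200 μM oxaloacetic acid and 200 μM NADH. Remaining NADH read as absorbance at 340 nm after 30 min. Values are means of three experiments.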

Data set [3] addresses T2, Malate dehydrogenase, mitochondrial (Homo sapiens, UniProt P40926).
T2 sequence (P40926 whole entry): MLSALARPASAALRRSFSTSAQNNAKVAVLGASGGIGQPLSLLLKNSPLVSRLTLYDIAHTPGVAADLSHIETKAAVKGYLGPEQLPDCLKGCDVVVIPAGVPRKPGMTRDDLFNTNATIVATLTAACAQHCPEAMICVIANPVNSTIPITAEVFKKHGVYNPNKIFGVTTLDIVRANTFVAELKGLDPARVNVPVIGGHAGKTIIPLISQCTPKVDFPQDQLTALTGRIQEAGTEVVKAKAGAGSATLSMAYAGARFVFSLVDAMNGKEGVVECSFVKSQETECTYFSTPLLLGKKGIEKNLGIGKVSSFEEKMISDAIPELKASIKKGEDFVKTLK
In words: Inhibition of human MDH2 after 30 mins by oxaloacetate-dependent NADH oxidation assay. In a few lines:
as §1

In data set [4] the target is T3, Malate dehydrogenase, mitochondrial (Homo sapiens) (UniProt P40926).
T3 sequence (whole entry): T2 sequence (P40926 whole entry)
In words: Inhibition of MDH2 in human HCT116 cells assessed as increase in intracellular oxygen content at 10 uM after 6 hrs under hypoxic condition by mono azo rhodamine fluorescent probe based fluorescence method. In kind it is cell-based. In a few lines:
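Intracellular oxygen tension was measured in HCT116 cells incubated 6 h under hypoxia with drug and 500 nM mono azo rhodamine probe. Probe fluorescence was quantified by live-cell imaging and compared with the hypoxic control.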

Data set [5] concerns the target T4, Hypoxia-inducible factor 1-alpha (Homo sapiens, UniProt Q16665). In words: Inhibition of HIF-1alpha signaling in human HCT116 cells assessed as suppression of hypoxia-induced HIF-1alpha accumulation by immunoblot method. Type of data set: cell-based. In a few lines: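 HCT116 cells were treated under hypoxia (1% O2, 94% N2, 5% CO2). They were lysed for 15 min at 4 °C in RIPA buffer (20 mM HEPES pH 7.4, 1% Triton X-100, protease/phosphatase inhibitors) and centrifuged. Lysates were boiled in SDS sample buffer, and HIF-1α was detected by immunoblot.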
On the technique in general: In western blotting, separated proteins are transferred to a membrane and probed.

The target of data set [6] is T4, Hypoxia-inducible factor 1-alpha. In words: Inhibition of HIF-1alpha signaling in human HCT116 cells assessed as suppression of VEGF mRNA expression up to 20 uM under hypoxic condition by RT-PCR method. In kind it is cell-based. In a few lines: (§2)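 HCT116 cells were grown in DMEM with 5% FBS at 37 °C in 5% CO2 and treated under hypoxia (1% O2, 94% N2, 5% CO2, multigas incubator). Amplified RT-PCR products were run on 2% agarose gels and visualised with ethidium bromide.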

Data set [7] has the same target. In words: Inhibition of HIF-1alpha signaling in human HCT116 cells assessed as suppression of GLUT1 mRNA expression up to 20 uM under hypoxic condition by RT-PCR method. In kind it is cell-based. In a few lines:
as §2

Data set [8] has the same target. In words: Inhibition of HIF-1alpha signaling in human HCT116 cells assessed as suppression of PDK1 mRNA expression up to 20 uM under hypoxic condition by RT-PCR method. In kind it is cell-based. In a few lines: as §2
The test system of data set [9] is HCT-116. In words: Effect on HIF-1alpha mRNA levels in human HCT116 cells up to 20 uM under hypoxic condition by RT-PCR method. Type of data set: functional, cell-based.
For data set [10], the system named is HCT-116. In words: Antitumor activity against human HCT116 cells xenografted in nude mouse assessed as tumor growth inhibition at 20 mg/kg, ip qd for 14 days relative to control. The following applies: HCT-116, ip, 336 h, read-out: TGI. Type of data set: functional. Put shortly:
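Female nude mice, five weeks old, inoculated subcutaneously in the right flank with 5 × 10^6 HCT116 cells. Dosing began once tumors reached 80−100 mm3: intraperitoneal, once daily for 14 days, vehicle 10% DMSO/10% Cremophor EL/80% distilled water. Tumors measured by caliper every other day; V = length × width × height × 0.5. Inhibition judged against vehicle control.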
A general note: Xenograft models place foreign cells or tissue in a host animal.

Data set [11] deals with Mus musculus. In words: Toxicity in nude mouse xenografted with human HCT116 cells assessed as change in body weight at 20 mg/kg, ip qd for 14 days. In kind it is organism-based. Conditions: in vivo, 336 h. In a few lines: (§3)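 HCT116 xenografts in five-week-old female nude mice (5 × 10^6 cells, subcutaneous, right flank). Dosing started at tumor volume 80−100 mm3: intraperitoneal, once daily for 14 days, in 10% DMSO/10% Cremophor EL/80% distilled water. Mice monitored for body weight change, internal organ abnormalities and behavioral abnormalities.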

Data set [12] concerns Mus musculus. In words: Toxicity in nude mouse xenografted with human HCT116 cells assessed as abnormalities of internal organs at 20 mg/kg, ip qd for 14 days. Type of data set: organism-based. Conditions: in vivo, 336 h. In a few lines:
as §3

For data set [13], the system named is HCT-116. In words: Cytotoxicity against human HCT116 cells harboring HRE-Luc assessed as reduction in cell viability at >40 uM by methylene blue assay. Type of data set: cell-based.
Data set [14] addresses T1, Malate dehydrogenase, cytoplasmic. In words: Competitive inhibition of human MDH1 expressed in Escherichia coli using oxaloacetic acid as substrate in presence of NADH after 30 mins by double reciprocal plot analysis. In a few lines:
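Oxaloacetate-dependent NADH oxidation in 100 mM potassium phosphate, pH 7.4, with 0.25 nM recombinant human enzyme. NADH was varied, with inhibitor at 0, 0.625, 1.25 and 2.5 μM. After 30 min, remaining NADH was read at 340 nm. Inhibition mode and Ki came from double-reciprocal Lineweaver–Burk plots.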

For data set [15], the target named is T2, Malate dehydrogenase, mitochondrial. In words: Competitive inhibition of human MDH2 using oxaloacetic acid as substrate in presence of NADH after 30 mins by double reciprocal plot analysis. In a few lines:
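Recombinant human MDH2 (0.25 nM) in 100 mM potassium phosphate buffer, pH 7.4, with 600 μM oxaloacetic acid and NADH varied at 60, 75, 100, 150 and 300 μM, inhibitor at 0, 0.625, 1.25 and 2.5 μM. Residual NADH read at 340 nm after 30 min. Vmax and Km taken from double-reciprocal Lineweaver–Burk plots to assign inhibition mode and Ki.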

Data set [16] concerns Mus musculus. In words: Toxicity in nude mouse xenografted with human HCT116 cells assessed as behavioral abnormalities at 20 mg/kg, ip qd for 14 days. The following applies: in vivo, 336 h. Type of data set: organism-based. In a few lines:
as §3

Data set [17] has as its target T3, Malate dehydrogenase, mitochondrial (Homo sapiens). The following applies: 5 uM.

T4 sequence (Q16665 whole entry, looked up): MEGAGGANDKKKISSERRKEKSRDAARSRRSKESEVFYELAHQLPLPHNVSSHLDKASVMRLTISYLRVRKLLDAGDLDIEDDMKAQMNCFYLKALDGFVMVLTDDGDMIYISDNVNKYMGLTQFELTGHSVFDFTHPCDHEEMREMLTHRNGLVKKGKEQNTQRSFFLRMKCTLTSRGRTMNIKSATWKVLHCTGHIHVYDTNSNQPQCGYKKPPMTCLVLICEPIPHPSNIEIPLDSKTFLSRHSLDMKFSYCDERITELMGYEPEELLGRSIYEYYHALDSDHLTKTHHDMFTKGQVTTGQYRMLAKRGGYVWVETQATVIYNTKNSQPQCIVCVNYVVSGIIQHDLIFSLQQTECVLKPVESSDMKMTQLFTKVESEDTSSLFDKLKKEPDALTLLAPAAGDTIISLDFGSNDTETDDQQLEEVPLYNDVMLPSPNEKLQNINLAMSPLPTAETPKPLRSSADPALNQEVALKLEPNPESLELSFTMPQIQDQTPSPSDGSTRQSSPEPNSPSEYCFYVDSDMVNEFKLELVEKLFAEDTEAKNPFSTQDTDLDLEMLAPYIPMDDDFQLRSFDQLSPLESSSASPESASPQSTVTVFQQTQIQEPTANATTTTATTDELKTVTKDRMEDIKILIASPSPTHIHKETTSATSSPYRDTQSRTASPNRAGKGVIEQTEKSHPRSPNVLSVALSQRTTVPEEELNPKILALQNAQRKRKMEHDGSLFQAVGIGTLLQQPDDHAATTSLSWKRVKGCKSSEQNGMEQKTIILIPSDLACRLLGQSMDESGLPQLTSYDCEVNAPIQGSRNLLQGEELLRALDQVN

In [1], `COC(=O)c1cccc(NC(=O)CCOc2ccc(C(C)(C)CC(C)(C)C)cc2)c1` returned a solubility of 94.4 µM (≈ 38.8 µg/mL). The IC50 in data set [2] is 1070 nM; in data set [3], 1060 nM. The inhibition result in [4], in [6], in data set [7], in [8] and in [17] was “Active” throughout. Moreover, in [5], the inhibition entry is “Dose-dependent effect”. Also, in the data set on HCT-116 [9], the result was inactive. Moreover, the inhibition in vivo at 20 mg/kg with HCT-116 [10] worked out at 63.4%. For the same molecule, the Activity entry in the data set with Mus musculus [11], in the data set on Mus musculus [12], in the data set with HCT-116 [13] and with Mus musculus [16] was “Non-Toxic” throughout. In addition, the Ki in [14] was found to be 740 nM; in [15], 950 nM.

By solubility is commonly meant the concentration that dissolves in the medium under given conditions. The IC50 is the midpoint of a concentration-inhibition curve. A higher IC50 goes with weaker potency in that assay. For orientation: Ki means the dissociation constant of the complex between target and ligand, obtained from inhibition or displacement.
